In ChEMBL document CHEMBL4425098, “Thiolactomycin-Based Inhibitors of Bacterial β-Ketoacyl-ACP Synthases with in Vivo Activity” (J Med Chem, 2016):
Values after ≈ are worked out from the molar mass of the structure shown. Active and inactive are the calls of the source. The rule behind the calls is not given here.

Tests used:
[1] = system: Francisella tularensis; experiment: Antibacterial activity against Francisella tularensis LVS after 18 to 24 hrs by Alamar blue dye-based colorimetric assay; assay type: functional
[2] = system: Staphylococcus aureus; experiment: Antibacterial activity against methicillin-resistant Staphylococcus aureus BAA 1762 after 18 to 24 hrs by Alamar blue dye-based colorimetric assay; assay type: functional
[3] = system: Yersinia pestis; experiment: Antibacterial activity against Yersinia pestis A1122 after 18 to 24 hrs by Alamar blue dye-based colorimetric assay; assay type: functional
[4] = system: Staphylococcus aureus; experiment: Antibacterial activity against methicillin-sensitive Staphylococcus aureus RN4220 after 18 to 24 hrs by Alamar blue dye-based colorimetric assay; assay type: functional
In short: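 Two-fold serial dilutions from 512 down to 0.25 μg/mL in CAMHB (microbroth dilution); incubated 37 °C for 18–24 h, then Alamar Blue added for a further 4 h. Absorbance read at 570 and 600 nm; percent growth reduction plotted against concentration, MIC90 from non-linear regression; growth and MICs confirmed by optical density.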

[5] = system: Mycobacterium tuberculosis; experiment: Antibacterial activity against Mycobacterium tuberculosis H37Rv after 6 days by Alamar blue dye-based colorimetric assay; assay type: functional; conditions: 144 h
In short: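 M. tuberculosis H37Rv grown to early-mid log phase in Middlebrook 7H9 with 10% OADC and 0.05% Tween 80, added to 1:2 serial compound dilutions, and grown for 6 days at 37°C. Alamar blue then added for a further 24 h. MIC taken as the concentration preventing visible growth and Alamar blue reduction in all replicates.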

[6] = system: Klebsiella pneumoniae; experiment: Antibacterial activity against Klebsiella pneumoniae KPC2ST258 infected in Swiss Webster mouse assessed as survival time at 100 mg/kg, sc administered 1, 12 and 24 hrs post infection measured every 12 hrs for 7 days; assay type: functional
In short: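 K. pneumoniae KPC2ST258 was given IP as 5×10⁶ cfu in BHI broth. Drugs in saline/PEG400/ethanol (40/20/40) were injected SC at 100 mg/kg/inj at 1, 12 and 24 h post infection. Mice were checked every 12 h for 7 days, n=8–10 per group. Average survival time was compared with vehicle by one-tailed t test.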

[7] = system: Klebsiella pneumoniae; experiment: Antibacterial activity against Klebsiella pneumoniae KPC2ST258 after 18 to 24 hrs by Alamar blue dye-based colorimetric assay; assay type: functional, organism-based
[8] = system: Mycobacterium tuberculosis; experiment: Binding affinity to Mycobacterium tuberculosis wild type FabB expressed in Mycobacterium smegmatis MC2 155 by WaterLOGSY-based competition assay
[9] = system: Burkholderia pseudomallei; experiment: Antibacterial activity against Burkholderia pseudomallei after 18 to 24 hrs by Alamar blue dye-based colorimetric assay; assay type: functional
[10] = molecular target: T1, 3-oxoacyl-[acyl-carrier-protein] synthase 2 (Staphylococcus aureus, UniProt Q5TKS0); experiment: Binding affinity to Staphylococcus aureus wild type FabF expressed in Escherichia coli BL21 (DE3) PlysS cells by intrinsic tryptophan fluorescence quenching-based fluorimetric method
T1 sequence (Q5TKS0 whole entry): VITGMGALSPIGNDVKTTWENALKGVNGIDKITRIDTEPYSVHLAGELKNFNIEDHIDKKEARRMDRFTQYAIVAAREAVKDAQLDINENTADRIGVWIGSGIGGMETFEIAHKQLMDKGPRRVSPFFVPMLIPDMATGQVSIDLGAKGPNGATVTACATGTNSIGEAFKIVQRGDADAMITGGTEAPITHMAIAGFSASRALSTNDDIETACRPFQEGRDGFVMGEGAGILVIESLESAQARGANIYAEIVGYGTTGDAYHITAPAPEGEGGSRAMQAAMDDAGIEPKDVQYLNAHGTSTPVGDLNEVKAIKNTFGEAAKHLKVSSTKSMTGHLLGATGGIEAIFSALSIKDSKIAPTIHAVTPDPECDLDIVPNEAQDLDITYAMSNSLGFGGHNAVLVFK

[11] = system: Staphylococcus aureus; experiment: Antibacterial activity against methicillin-resistant Staphylococcus aureus BAA 1762 infected in Swiss Webster mouse assessed as survival time at 100 mg/kg, sc administered 1 and 25 hrs post infection measured twice a day for 5 days; assay type: functional
In short: (§1)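 Mice made neutropenic with cyclophosphamide 4 days and 1 day before infection. MRSA BAA 1762 was given IP as 0.5 mL of 5×10⁷ cells/mL in BHI. Analogues in water/ethanol, or vancomycin in water, were dosed SC at 100 mg/kg/inj at 1 and 25 h post infection. Survival was checked every 12 h for 5 days, n=6–7 per group. Average survival time was compared with vehicle by one-tailed t test.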

[12] = system: Staphylococcus aureus; experiment: Antibacterial activity against methicillin-resistant Staphylococcus aureus BAA 1762 infected in sc dosed Swiss Webster mouse assessed as increase in survival rate administered 1 and 25 hrs post infection measured twice a day for 5 days; assay type: functional; conditions: BAA 1762, sc; in short: as §1

Row | Molecule | MIC90 [1] [µg/mL] | MIC90 [2] [µg/mL] | MIC90 [3] [µg/mL] | MIC90 [4] [µg/mL] | MIC90 [5] [µg/mL] | MSD [6] [days] | MIC [7] [µg/mL] | Activity [8] | Activity [9] | Kd [10] [µM] | MSD [11] [days] | ED50 [12] [mg/kg] | MIC [9] [µg/mL]
1 | C=C/C(C)=C/[C@@]1(C)SC(=O)C(CCCCc2ccc(Cl)cc2)=C1O | 1.7 (≈ 4.68 µM) | 50 (≈ 138 µM) | > 250 | 64 (≈ 176 µM) | 100 (≈ 276 µM) | – | – | – | – | – | – | – | –
2 | C=C/C(C)=C/[C@@]1(C)SC(=O)C(CCCN=[N+]=[N-])=C1O | 23.6 (≈ 84.5 µM) | > 100 | > 250 | > 64 | 100 (≈ 358 µM) | – | – | – | – | – | – | – | –
3 | GENTAMICIN | – | – | – | – | – | 6.2 | < 1 | – | – | – | – | – | –
4 | C=C/C(C)=C/[C@@]1(C)SC(=O)C=C1OCC(=O)NCCn1cc(CNC(=O)c2ccc(NS(=O)(=O)c3ccc(F)cc3)cc2)nn1 | > 256 | > 64 | – | > 64 | > 100 | – | – | inactive | – | – | – | – | –
5 | C=C/C(C)=C/[C@@]1(C)SC(=O)C(CCCCc2ccc(F)cc2)=C1O | 3.1 (≈ 8.95 µM) | 75 (≈ 216 µM) | > 250 | > 64 | > 100 | – | – | – | inactive | – | – | – | –
6 | C=C/C(C)=C/[C@@]1(C)SC(=O)C(CCCCN=[N+]=[N-])=C1O | 15.3 (≈ 52.1 µM) | > 100 | > 250 | > 64 | 100 (≈ 341 µM) | – | – | – | – | 107 | – | – | –
7 | C=C/C(C)=C/[C@@]1(C)SC(=O)C=C1O | 124 (≈ 632 µM) | 100 (≈ 509 µM) | 250 (≈ 1270 µM) | 150 (≈ 764 µM) | > 100 | – | – | inactive | inactive | – | – | – | –
8 | C=C/C(C)=C/[C@@]1(C)SC(=O)C=C1OCC(=O)NCCN=[N+]=[N-] | 39 (≈ 121 µM) | > 64 | – | > 64 | > 100 | – | – | inactive | – | – | – | – | –
9 | C=C/C(C)=C/[C@@]1(C)SC(=O)C(C(=O)OC)=C1O | 58.2 (≈ 229 µM) | > 64 | > 250 | > 64 | 100 (≈ 393 µM) | – | – | – | inactive | – | – | – | –
10 | C=C/C(C)=C/[C@@]1(C)SC(=O)C(CCc2ccc(Cl)cc2)=C1O | 3.1 (≈ 9.26 µM) | 100 (≈ 299 µM) | > 250 | 64 (≈ 191 µM) | 100 (≈ 299 µM) | – | – | – | inactive | – | – | – | –
11 | CN[C@H](CC(C)C)C(=O)N[C@H]1C(=O)N[C@@H](CC(N)=O)C(=O)N[C@H]2C(=O)N[C@H]3C(=O)N[C@H](C(=O)N[C@H](C(=O)O)c4cc(O)cc(O)c4-c4cc3ccc4O)[C@H](O)c3ccc(c(Cl)c3)Oc3cc2cc(c3O[C@@H]2O[C@H](CO)[C@@H](O)[C@H](O)[C@H]2O[C@H]2C[C@](C)(N)[C@H](O)[C@H](C)O2)Oc2ccc(cc2Cl)[C@H]1O [VANCOMYCIN] | – | – | – | – | – | – | – | – | – | – | 5 | < 30 | –
12 | C=C/C(C)=C/[C@@]1(C)SC(=O)C(CC)=C1O | 6.9 (≈ 30.8 µM) | 125 (≈ 557 µM) | 145 (≈ 646 µM) | 150 (≈ 669 µM) | 2.5 (≈ 11.1 µM) | – | – | – | – | – | – | – | 32 (≈ 143 µM)
13 | C=C/C(C)=C/[C@@]1(C)SC(=O)C(C(=O)CCCCCCCCCCCCCCC)=C1O | 3.9 (≈ 8.97 µM) | 1 (≈ 2.3 µM) | > 250 | 0.5 (≈ 1.15 µM) | 100 (≈ 230 µM) | – | – | – | inactive | > 200 | – | – | –
